The list is not random: actives were taken first. Their share in the collection is about 4.9%.
STAT1 act-1 = STAT1 signaling activators, primary screen, cell-based, HTS, luciferase reporter; NIH 3T3 STAT1-luciferase reporter, IFN-gamma, luminescence; 100% = IFN-gamma alone, no compound; activation (% of control), % at 5.5 µM; AID 932, 2007; 200,000 compounds, 2.6% hits;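 active means activation above the screen-wide mean activation plus 3 SD, cut at about 130% in these data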;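 further: raw ratio to IFN-gamma control signal so 100% means no change and 0% no light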
STAT3 inh = IL-6 driven STAT3 reporter inhibitors, primary screen, U3A cells, luciferase, luminescence, MLSCN library; AID 862, 2007; 190,000 compounds, 0.89% hits; inhibition, % at 5.5 µM; IL-6 STAT3-luciferase reporter; host cell line lacks STAT1;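 active means inhibition above the mean inhibition across all screened compounds plus 3 SD, cut at about 44% in these data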;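 further: 0% = DMSO only wells and 100% = 100 µM nifuroxazide control wells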
APP 5'UTR act = activators of APP 5'UTR luciferase reporter, primary screen, SH-SY5Y cells | 190,000 compounds, 1% hits | SH-SY5Y APP 5'UTR luciferase reporter, luminescence; zero percent = DMSO vehicle wells | activation, % at 2 µM;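 active means activation above a set limit, based on mean plus 3 SD of controls, cut at about 140% in these data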
STAT1 blocker = STAT1 signaling inhibitors, primary screen, cell-based, HTS, luciferase reporter; inhibition, % at 5.5 µM; 200,000 compounds, 0.35% hits; NIH 3T3 STAT1-luciferase reporter, IFN-gamma, luminescence;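 active means inhibition above a set limit, the mean inhibition across all tested compounds plus 3 SD, cut at about 34% in these data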;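 further: 0% = IFN-gamma with DMSO and 100% = IFN-gamma with 300 µM nifuroxazide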
NF-kB neuron act = activators of NF-kB expression in neurons, primary screen, cell-based, HTS; 190,000 compounds, 1.6% hits; human neuronal cells, NF-kB reporter expression; active compounds read high; AID 1239, 2008; fold change at 12.5 µM; in the data active means fold change above about 3.3
STAT3 act-1 = IL-6 driven STAT3 reporter potentiators, primary screen, U3A cells, luciferase, luminescence, MLSCN library. IL-6 STAT3-luciferase reporter; 100% = signal with IL-6 EC80 alone. activation (% of control), % at 5.6 µM. 190,000 compounds, 0.91% hits. AID 871, 2007;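 active means activation above the screen-wide mean of compound activation plus 3 SD, cut at about 130% in these data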;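 further: 0% = background luminescence of wells with medium and substrate only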
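Assay system – human STAT1-deficient U3A cells with stable STAT3-luciferase reporter · Also added – IL-6 (33 ng/mL) · Schedule – compound 1 h, then IL-6 6 h at 37 °C · Technique – reporter luminescence signal · Evaluation – % activation versus median of IL-6-stimulated wells · Benchmarks – IL-6-only wells as 100% reference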
STAT3 act-2 = STAT3 reporter potentiators, retest of hits, confirmation, U3A cells, luciferase, luminescence. shares compounds with STAT3 act-1. IL-6 potentiation; U3A cells lack STAT1; 100 means same as IL-6 alone. potentiation (% of control), % at 5.7 µM. 1,200 compounds, 64% hits. AID 1267, 2008;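 active means percent activation of the STAT3 luciferase reporter above a set limit taken from the earlier primary screen, cut at about 130% in these data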;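 further: 0% = background signal of medium plus substrate and 100% = median of IL-6 with DMSO wells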
NFkB act STAT3ct = NF-kB reporter activators in human cells, counter-screen for STAT3 activator project; shares compounds with STAT3 act-1; NF-kappaB reporter activation; activation (% of control), % at 5.7 µM; 1,200 compounds, 11% hits; AID 1309, 2008; in the data active means activation above about 120%;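 further: reporter induced by TNF-alpha stimulation; 100% = median of stimulated DMSO wells and 0% = no signal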
STAT1 act-2 = STAT1 reporter activators, IFN-gamma induced, counter-screen for STAT3 activator project, cell-based, NIH 3T3, luciferase luminescence; shares compounds with STAT3 act-1; AID 1318, 2008; activation (% of control), % at 5.7 µM; 1,200 compounds, 13% hits; NIH 3T3 STAT1-luciferase reporter;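 active means activation above the solvent-only control well mean plus 3 SD, set per screening run, cut at about 120% in these data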;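 further: 100% = IFN-gamma with DMSO median signal so 100% means no change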
* = called active by the depositor; . = no result given.

SMILES	STAT1 act-1	STAT3 inh	APP 5'UTR act	STAT1 blocker	NF-kB neuron act	STAT3 act-1	STAT3 act-2	NFkB act STAT3ct	STAT1 act-2
OCCC1CN(Cc2cnc(-c3cccc4ccccc34)nc2)CCN1C1CCCCC1 (stereo not drawn)	95	4	-11	4	0.53	98	.	.	.
Cc1oc(/N=C/c2ccc(O)cc2O)c(C#N)c1C	92	0	3	8	1.2	107	.	.	.
COC(=O)c1c(C)[nH]c(C(=O)CN2CCOCC2)c1C	91	-40	0	10	1.1	139*	138*	108	99
CC(C)NC(=O)NC(=O)COC(=O)/C=C/c1ccccc1[N+](=O)[O-]	72	-55	15	29	0.97	147*	159*	111	80
N#C/C(=C\c1ccc(N2CCOCC2)c([N+](=O)[O-])c1)c1nc2ccccc2[nH]1	103	-21	41	-3	0.46	118	.	.	.
C=CCn1c(-c2ccc(S(=O)(=O)N3CCOCC3)cc2)csc1=Nc1ccccc1	74	21	4	28	0.94	85	.	.	.
COc1ccc(C)cc1N(C(=O)COc1ccccc1)c1nc2ccccc2s1	91	-43	4	10	0.97	137*	145*	101	101
CC(=O)NC1(C(F)(F)F)C(=O)Nc2c1c(=O)[nH]c(=O)n2CC(C)C (stereo not drawn)	101	8	-7	0	.	99	.	.	.
Cc1ccc(C)c(/C(O)=C2/C(=O)C(=O)N(CCN3CCOCC3)C2c2ccc(C)o2)c1 (stereo not drawn)	89	-37	6	12	0.9	136*	129	107	102
CC1=NN(c2ccccc2)C(=O)/C1=C/c1ccc[nH]1	107	-65	32	-8	1.3	150*	160*	120	117
COc1ccc(C(=O)OCn2nnc3ccccc3c2=O)cc1OC	92	-7	9	8	0.99	112	.	.	.
COc1cccc(OC)c1C(=O)NC(=S)Nc1ccc2c(c1)Cc1ccccc1-2	100	-55	14	0	0.99	150*	131	101	100
CCOC(=O)c1cnc(N)nc1C(F)(F)F	101	-19	-7	-4	1.2	122	.	.	.
O=C(Nc1ccccc1)N1CCn2c1nc1ccccc12	97	-69	-4	3	0.64	161*	139*	99	95
CC1CCOC2(O1)C(=O)N(CN1CCN(c3ccccc3F)CC1)c1ccccc12 (stereo not drawn)	95	-54	5	5	0.96	148*	119	99	82
O=C(O)C(O)Cc1c[nH]c2ccccc12 (stereo not drawn)	93	8	3	8	1	104	.	.	.
CSc1ccccc1C(=O)NCCOc1cccc(C)c1	104	3	-2	-8	1.1	102	.	.	.
CN1c2ccsc2C(O)=C(C(=S)Nc2ccc(F)c(Cl)c2)S1(=O)=O	93	-49	-9	6	1.2	142*	102	105	97
Fc1ccc(/C=N/Nc2ncnc3nc[nH]c23)cc1F	118	18	33	-20	1.9	85	.	.	.
CCN(CCn1cccn1)C(=O)CCc1nnc(-c2ccc3c(c2)OCO3)o1	117	7	6	-20	1.4	104	.	.	.
CC(=O)Nc1nc(-c2ccc(Cl)cc2)nc(C)c1C(C)=O	89	-42	36	12	1.4	137*	122	103	96
CCc1ccc(/C(C)=N\Nc2ccc([N+](=O)[O-])cc2)cc1	105	5	18	-5	1.5	104	.	.	.
Fc1cccc2sc(Nc3nc4c(F)cccc4s3)nc12	104	-72	39	-4	1	156*	182*	122*	119
CC(=O)Nc1ccc(NC(=O)CCCSc2nc3ccccc3s2)cc1	101	-46	-2	-1	0.73	140*	129	104	98
O/N=C1\CC/C(=N\O)c2nn(-c3ccccc3Cl)nc21	103	7	5	-3	1.1	97	.	.	.
SMILES	STAT1 act-1	STAT3 inh	APP 5'UTR act	STAT1 blocker	NF-kB neuron act	STAT3 act-1	STAT3 act-2	NFkB act STAT3ct	STAT1 act-2
O=C(CSc1nnc(-c2ccccc2)n1Cc1ccccc1)NNC(=O)c1ccccc1O	108	-10	0	-9	0.81	113	.	.	.
O=C(CS(=O)c1ccc(C(F)(F)F)cc1[N+](=O)[O-])Oc1ccccc1 (stereo not drawn)	77	-51	3	26	1.3	147*	129	101	72
COc1cc(CNCCSc2nnnn2C)cc(Br)c1OCc1ccccc1	97	11	6	3	.	96	.	.	.
COc1ccc(/C=c2\sc3nc(-c4ccccc4OC)nn3c2=O)c(OC)c1	100	-63	11	0	0.99	156*	129	98	96
CCCCN(CCCC)S(=O)(=O)c1ccc(NC(=O)c2cccs2)cc1	99	-58	0	1	0.54	145*	93	94	94
NC(=O)Cn1c(=O)n(Cc2ccco2)c(=O)c2c3c(sc21)CCCCC3	96	-55	5	5	1.1	147*	131	105	105
CSc1ccccc1C(=O)Nc1nc2ccccc2[nH]1	111	9	126	-12	2.1	96	.	.	.
Nc1ccnn1Cc1ccncc1	101	1	-6	-3	1.2	106	.	.	.
Nn1cnnc1SCC(=O)Nc1ccc(C2CCCCC2)cc1	116	-1	19	-19	2.1	107	.	.	.
C(=N\c1nccs1)/c1c[nH]c2ccccc12	89	-81	5	13	1.1	167*	132	103	94
CC(C)(C)NC(=O)C1CCCN(S(=O)(=O)c2cccc3cccnc23)C1 (stereo not drawn)	100	11	.	0	0.91	98	.	.	.

Screening data (PubChem BioAssay)
